Results as given in ChEMBL document CHEMBL1126566, “Studies on analogues of classical antifolates bearing the naphthoyl group in place of benzoyl in the side chain” (J Med Chem, 1993).
Where a chain is given by its changes, count along the chain named.

Legend:
Mus musculus [1] = experiment: Antitumor activity against E0771 mammary adenocarcinoma in mice at 150 mg/kg(5 days) was determined and tumor volume at day 7 was reported; assay type: functional
How it was run: (§1)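 Mice bearing implanted E0771 mammary adenocarcinoma, five per test group. Dosing was daily for 5 days, starting on day 3 after implantation. Tumor volume (mm³) was calculated as 4/3πr³ and is also expressed as treated/control (%).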

CCRF-CEM = experiment: (§2) Percent inhibition of Folyl-polyglutamate synthase from CCRF-CEM cells; assay type: cell-based; parameters: concentration or dose not given beside the values; settings: Homo sapiens, dose or concentration not given here
How it was run: (§3)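 FPGS was partially purified from CCRF-CEM cells by (NH₄)₂SO₄ fractionation and gel sieving, with no detectable γ-glutamyl hydrolase. Product was separated on DEAE-cellulose. Percent inhibition is reported.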

Mus musculus [2] = experiment: Antitumor activity against E0771 mammary adenocarcinoma in mice at 100 mg/kg(5 days) was determined and tumor volume at day 10 was reported; assay type: functional; how it was run: as §1
[3] = target: T1, Folylpolyglutamate synthase, mitochondrial (Mus musculus) (UniProt P48760); experiment: Specific activity of L1210 Folyl-polyglutamate synthase
T1 sequence (whole entry): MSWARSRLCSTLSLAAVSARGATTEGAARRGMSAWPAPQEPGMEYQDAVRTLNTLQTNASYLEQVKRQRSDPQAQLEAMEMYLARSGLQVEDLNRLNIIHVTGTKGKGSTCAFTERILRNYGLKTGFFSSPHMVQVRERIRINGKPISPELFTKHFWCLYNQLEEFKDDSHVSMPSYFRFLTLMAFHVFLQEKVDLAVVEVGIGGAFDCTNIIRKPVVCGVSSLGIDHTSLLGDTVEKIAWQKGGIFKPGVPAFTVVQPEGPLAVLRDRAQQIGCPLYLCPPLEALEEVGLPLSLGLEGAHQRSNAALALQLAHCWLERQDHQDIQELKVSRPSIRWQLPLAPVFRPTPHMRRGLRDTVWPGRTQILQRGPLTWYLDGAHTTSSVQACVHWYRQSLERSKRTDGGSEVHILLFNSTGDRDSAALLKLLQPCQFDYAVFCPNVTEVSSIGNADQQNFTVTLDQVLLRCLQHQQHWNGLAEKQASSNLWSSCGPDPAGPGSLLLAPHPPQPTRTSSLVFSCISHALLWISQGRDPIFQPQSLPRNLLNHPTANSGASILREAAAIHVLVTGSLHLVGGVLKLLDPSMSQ
How it was run: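 FPGS from L1210 cells was assayed by [³H]glutamate ligation, like the human enzyme assay. Each folate substrate was at 100 μM, and only specific activity was measured.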

[4] = Ratio of Vmax and Km against CCRF-CEM Folyl-polyglutamate synthetase; assay type: ADME; settings: human
How it was run: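 Substrate assay with CCRF-CEM FPGS. Analogue replaced aminopterin at 0–100 μM (0–200 μM for one analogue). Buffer held 5 mM ATP, 10 mM MgCl₂, 4 mM L-[³H]Glu, pH 8.4, 37 °C. Ligated glutamate was separated on DEAE-cellulose. Assays were run in duplicate or triplicate within linear enzyme and time ranges, and each experiment was repeated. Vmax (relative to aminopterin) and Km give V/K.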

L1210 [5] = experiment: Tested for transport into L1210 cells measured as cell influx; assay type: functional, cell-based, Mus musculus
Dihydrofolate reductase [6] = target: T2, Dihydrofolate reductase (Mus musculus, UniProt P00375); experiment: Inhibitory activity of Dihydrofolate reductase in L1210 cells; assay type: cell-based
T2 sequence (P00375 whole entry): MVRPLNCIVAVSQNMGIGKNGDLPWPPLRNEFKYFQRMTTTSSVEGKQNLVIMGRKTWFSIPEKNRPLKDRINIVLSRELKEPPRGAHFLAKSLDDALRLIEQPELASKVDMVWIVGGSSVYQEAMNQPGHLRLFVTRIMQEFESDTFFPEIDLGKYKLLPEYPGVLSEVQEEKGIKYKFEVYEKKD

Mus musculus [7] = experiment: Antitumor activity against E0771 mammary adenocarcinoma in mice at 100 mg/kg(5 days) was determined and […] at day 7 was reported; assay type: functional
Mus musculus [8] = experiment: Antitumor activity against E0771 mammary adenocarcinoma in mice at 150 mg/kg(5 days) was determined and […] at day 10 was reported; assay type: functional
L1210 [9] = experiment: Tested for the ability to inhibit growth in vitro against L1210; assay type: functional, cell-based; settings: Mus musculus
Mus musculus [10] = experiment: Antitumor activity against E0771 mammary adenocarcinoma in mice at 100 mg/kg(5 days) was determined and […] at day 14 was reported; assay type: functional
Mus musculus [11] = experiment: Antitumor activity against E0771 mammary adenocarcinoma in mice at 150 mg/kg(5 days) was determined and tumor volume at day 10 was reported; assay type: functional; how it was run: as §1
Mus musculus [12] = experiment: Antitumor activity against E0771 mammary adenocarcinoma in mice at 150 mg/kg(5 days) was determined and tumor volume at day 14 was reported; assay type: functional; how it was run: as §1
CCRF S-180 = experiment: Tested for the ability to inhibit growth in vitro against S180; assay type: functional, cell-based; settings: Mus musculus
[13] = Activity relative to saturating aminopterine at 100 uM against CCRF-CEM Folyl-polyglutamate synthetase; assay type: ADME; settings: human
How it was run: (§4)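 FPGS from CCRF-CEM cells: freeze-thawed lysates fractionated by (NH₄)₂SO₄ (0–40% saturation pellet) and gel sieving, stored at –90 °C in 20% glycerol, free of detectable γ-glutamyl hydrolase. Product was separated on DEAE-cellulose minicolumns. Run in duplicate or triplicate, and each experiment was repeated at least once.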

Mus musculus [14] = experiment: Antitumor activity against E0771 mammary adenocarcinoma in mice at 150 mg/kg(5 days) was determined and […] at day 7 was reported; assay type: functional
Mus musculus [15] = experiment: Antitumor activity against E0771 mammary adenocarcinoma in mice at 100 mg/kg(5 days) was determined and tumor volume at day 14 was reported; assay type: functional; how it was run: as §1
Mus musculus [16] = experiment: Antitumor activity against E0771 mammary adenocarcinoma in mice at 150 mg/kg(5 days) was determined and […] at day 14 was reported; assay type: functional
Mus musculus [17] = experiment: Antitumor activity against E0771 mammary adenocarcinoma in mice at 100 mg/kg(5 days) was determined and […] at day 10 was reported; assay type: functional
HL-60 = experiment: Tested for the ability to inhibit growth in vitro against HL60; assay type: functional, cell-based; settings: Homo sapiens
Dihydrofolate reductase [18] = target: T3, Dihydrofolate reductase (Pneumocystis carinii, UniProt P16184); experiment: Tested for inhibition against Pneumocystis carinii DHFR (dihydrofolate reductase)
T3 sequence (P16184 whole entry): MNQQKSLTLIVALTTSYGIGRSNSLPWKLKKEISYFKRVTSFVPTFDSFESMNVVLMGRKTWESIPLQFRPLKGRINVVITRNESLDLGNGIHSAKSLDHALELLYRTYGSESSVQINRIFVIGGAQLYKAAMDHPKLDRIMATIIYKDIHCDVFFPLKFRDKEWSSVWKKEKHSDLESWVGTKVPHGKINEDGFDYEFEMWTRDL

Dihydrofolate reductase [19] = target: T4, Dihydrofolate reductase (Rattus norvegicus, UniProt Q920D2); experiment: Tested for inhibition against rat liver DHFR (dihydrofolate reductase)
T4 sequence (Q920D2 whole entry): T2 sequence (P00375 whole entry) with P27L, R85Q, R99K, I115V, G155E, V170I

Mus musculus [20] = experiment: Antitumor activity against E0771 mammary adenocarcinoma in mice at 100 mg/kg(5 days) was determined and tumor volume at day 7 was reported; assay type: functional; how it was run: as §1
[21] = system: Folyl-polyglutamate synthase; experiment: Michaelis-Menten constant was determined against CCRF-CEM Folyl-polyglutamate synthase; assay type: ADME; settings: human, folylpolyglutamate synthase from CCRF-CEM cells; how it was run: as §4
Mus musculus [22] = experiment: Antitumor activity against E0771 mammary adenocarcinoma in mice at 3 mg/kg(5 days) was determined and […] at day 7 was reported; assay type: functional
How it was run: (§5)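 E0771 mammary adenocarcinoma implanted in mice, five mice per group. Treatment was given daily for 5 days, starting day 3 after implantation. Tumor volume was calculated as 4/3πr³ and averaged on days 7, 10 and 14. T/C (%) is the treated/control tumor volume. Toxic deaths were recorded.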

Mus musculus [23] = experiment: Antitumor activity against E0771 mammary adenocarcinoma in mice at 3 mg/kg(5 days) was determined and […] at day 14 was reported; assay type: functional; how it was run: as §5
[24] = as §2; assay type: cell-based, Homo sapiens; how it was run: as §3
Mus musculus [25] = experiment: Antitumor activity against E0771 mammary adenocarcinoma in mice at 6 mg/kg(5 days) was determined and […] at day 10 was reported; assay type: functional; how it was run: as §5
Mus musculus [26] = experiment: Antitumor activity against E0771 mammary adenocarcinoma in mice at 3 mg/kg(5 days) was determined and tumor volume at day 7 was reported; assay type: functional; how it was run: as §1
Mus musculus [27] = experiment: Antitumor activity against E0771 mammary adenocarcinoma in mice at 6 mg/kg(5 days) was determined and tumor volume at day 10 was reported; assay type: functional; how it was run: as §1
Mus musculus [28] = experiment: Antitumor activity against E0771 mammary adenocarcinoma in mice at 6 mg/kg(5 days) was determined and […] at day 14 was reported; toxic indicates 4 toxic deaths; assay type: organism-based; parameters: dose 6 mg/kg; settings: in vivo, 120 h; how it was run: as §5
Mus musculus [29] = experiment: Antitumor activity against E0771 mammary adenocarcinoma in mice at 6 mg/kg(5 days) was determined and tumor volume at day 7 was reported; assay type: functional; how it was run: as §1
Mus musculus [30] = experiment: Antitumor activity against E0771 mammary adenocarcinoma in mice at 6 mg/kg(5 days) was determined and tumor volume at day 14 was reported; toxic indicates 4 toxic deaths; assay type: organism-based; parameters: dose 6 mg/kg; settings: in vivo, 120 h; how it was run: as §5
Mus musculus [31] = experiment: Antitumor activity against E0771 mammary adenocarcinoma in mice at 6 mg/kg(5 days) was determined and […] at day 7 was reported; assay type: functional; how it was run: as §5
Mus musculus [32] = experiment: Antitumor activity against E0771 mammary adenocarcinoma in mice at 3 mg/kg(5 days) was determined and tumor volume at day 10 was reported; assay type: functional; how it was run: as §1
Mus musculus [33] = experiment: Antitumor activity against E0771 mammary adenocarcinoma in mice at 3 mg/kg(5 days) was determined and […] at day 10 was reported; assay type: functional; how it was run: as §5
Mus musculus [34] = experiment: Antitumor activity against E0771 mammary adenocarcinoma in mice at 3 mg/kg(5 days) was determined and tumor volume at day 14 was reported; assay type: functional; how it was run: as §1
Dihydrofolate reductase [35] = target: T3, Dihydrofolate reductase; experiment: Tested for inhibition against Dihydrofolate reductase from Pneumocystis carinii

SMILES	inhibition (CCRF-CEM) [%]	Specific activity (pM hr-1 (mg of protein)-1) [3]	Ki (L1210 [5]) [nM]	Ki (Dihydrofolate reductase [6]) [nM]	IC50 (L1210 [9]) [nM]	IC50 (CCRF S-180) [nM]	Relative Vmax [13]	IC50 (HL-60) [nM]	also measured
CN(Cc1cnc2nc(N)nc(N)c2n1)c1ccc(C(=O)NC(CCC(=O)O)C(=O)O)c2ccccc12 (centres undefined)	3	0.18	1040	0.00522	9	9.3	0.27	3.3	Tumor volume (Mus musculus [1]): 62 mm**3; Tumor volume (Mus musculus [2]): 268 mm**3; V/K [4]: 0.0033; Km (Homo sapiens): 82 µM; T/C (Mus musculus [7]): 37%; T/C (Mus musculus [8]): 23%; T/C (Mus musculus [10]): 48%; Tumor volume (Mus musculus [11]): 144 mm**3; Tumor volume (Mus musculus [12]): 493 mm**3; T/C (Mus musculus [14]): 28%; Tumor volume (Mus musculus [15]): 839 mm**3; T/C (Mus musculus [16]): 28%; T/C (Mus musculus [17]): 43%; IC50 (Dihydrofolate reductase [18]): 0.00019 nM; IC50 (Dihydrofolate reductase [19]): 0.0025 nM; Tumor volume (Mus musculus [20]): 82 mm**3
CN(Cc1cnc2nc(N)nc(N)c2c1)c1ccc(C(=O)NC(CCC(=O)O)C(=O)O)c2ccccc12 (centres undefined)	23	–	780	–	2.3	1.9	–	1.5	–
Nc1nc(N)c2nc(CNc3ccc(C(=O)N[C@@H](CCC(=O)O)C(=O)O)cc3)cnc2n1 [AMINOPTERIN]	–	1.91	–	–	–	–	1	–	Km [21]: 4.1 µM
Nc1nc(N)c2cc(CNc3ccc(C(=O)NC(CCC(=O)O)C(=O)O)c4ccccc34)ccc2n1 (centres undefined)	–	–	900	0.0052	6.1	3.9	–	0.65	–
Cc1c(CNc2ccc(C(=O)NC(CCC(=O)O)C(=O)O)c3ccccc23)cnc2nc(N)nc(N)c12 (centres undefined)	–	–	1310	0.00508	3.9	3.8	0.02	0.74	T/C (Mus musculus [22]): 51%; T/C (Mus musculus [23]): 60%; IC50 [24]: 69000 nM; T/C (Mus musculus [25]): 7%; Tumor volume (Mus musculus [26]): 113 mm**3; Tumor volume (Mus musculus [27]): 42 mm**3; T/C (Mus musculus [28]): Toxic; Tumor volume (Mus musculus [29]): 87 mm**3; Tumor volume (Mus musculus [30]): Toxic; T/C (Mus musculus [31]): 39%; Tumor volume (Mus musculus [32]): 421 mm**3; T/C (Mus musculus [33]): 68%; Tumor volume (Mus musculus [34]): 1048 mm**3
Nc1nc(N)c2cc(CNc3ccc(C(=O)NC(CCC(=O)O)C(=O)O)c4ccccc34)cnc2n1 (centres undefined)	21	–	1520	0.00365	4.2	3.9	0.01	1.4	IC50 (Dihydrofolate reductase [35]): 0.00053 nM
Nc1nc(N)c2nc(CNc3ccc(C(=O)NC(CCC(=O)O)C(=O)O)c4ccccc34)cnc2n1 (centres undefined)	12	0.41	920	0.00455	6	5.9	0.03	4.6	–
Nc1nc(N)c2cc(CNc3ccc(C(=O)NC(CCC(=O)O)C(=O)O)c4c3CCCC4)cnc2n1 (centres undefined)	16	–	600	0.0131	16	33	0.01	17	–
